Compound activity from PubChem.
This is a sample that favours compounds with a hit; in the whole collection about 29% have one here.
CYP2C9 activ: activators of human CYP2C9. activation factor at 5 µM. recombinant CYP2C9, luciferin-H conversion, luminescence; hits give high values; factor 1 = untreated enzyme, 0 = blocked. P11712. 96,000 compounds, 1.4% hits;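 active = activation factor of 2 or more for CYP2C9 at a 5 µM dose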;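 note: 0 = sulfaphenazole-blocked wells and 1 = vehicle-only wells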
CYP2C19 act: increases human CYP2C19 enzyme activity; recombinant CYP2C19, luciferin-H EGE luminescence; hits give high values; 0 = fully inhibited enzyme, 1 = untreated enzyme; activation factor at 5 µM; 96,000 tested, under 10 active;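 active = activation factor of at least 2 at 5 µM in the primary screen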;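 note: 0 = wells with 2.5 mM tranylcypromine and 1 = vehicle-only wells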
Target sequence (P33261 whole entry, looked up): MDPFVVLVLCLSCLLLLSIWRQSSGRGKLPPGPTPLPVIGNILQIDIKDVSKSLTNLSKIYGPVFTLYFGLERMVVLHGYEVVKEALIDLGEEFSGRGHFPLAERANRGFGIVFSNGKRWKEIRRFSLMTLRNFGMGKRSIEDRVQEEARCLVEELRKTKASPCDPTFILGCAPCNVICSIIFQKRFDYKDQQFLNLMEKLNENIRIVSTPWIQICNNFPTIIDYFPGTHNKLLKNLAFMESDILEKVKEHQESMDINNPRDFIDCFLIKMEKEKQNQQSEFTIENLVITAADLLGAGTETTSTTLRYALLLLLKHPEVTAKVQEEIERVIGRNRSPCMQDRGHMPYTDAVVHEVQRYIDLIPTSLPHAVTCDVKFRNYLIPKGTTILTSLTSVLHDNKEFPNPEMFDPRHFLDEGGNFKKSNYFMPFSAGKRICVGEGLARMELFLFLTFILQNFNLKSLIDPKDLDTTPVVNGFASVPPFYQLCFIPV
tolC growth inh: blocks growth of E. coli BW25113 tolC mutant. OD615. growth inhibition, % at 10 µM (by protocol). 65,000 compounds, 2.2% hits;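 active = growth inhibition at or above a cutoff equal to the mean over every tested compound plus 3 SD, cut at about 60% in these data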;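 note: growth measured after 20 h incubation at 37 °C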
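Doses: one dose of 10 µM final / Material: E. coli BW25113 ΔtolC::kan, tolC deletion mutant strain / Buffer or medium: LB with kanamycin 50 µg/mL / Evaluation: percent growth inhibition / Detection: optical density read at 615 nm / Incubation: 37 °C, 20 h exposure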
CYP2C19 inh: human CYP2C19 inhibition; P33261; CYP2C19 Supersomes, luciferin-H EGE luminescence, 30 min; inhibition, % at 5 µM; 96,000 compounds, 21% hits;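 active = CYP2C19 inhibition above a set limit at 5 µM in the primary screen, cut at about 50% in these data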;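 note: plate controls were negative control wells for no effect and 2.5 mM tranylcypromine positive control for full effect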
CYP2C9 inhib: human CYP2C9 inhibition; P11712; CYP2C9 Supersomes, luciferin-H conversion, luminescence; AID 777; inhibition, % at 5 µM; 96,000 compounds, 20% hits;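 active = blocking of liver enzyme CYP2C9 beyond about 50% at 5 µM, limit read from the data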
E coli WT exp: E. coli BW25113 growth inhibition, expanded screen; OD600 absorbance; growth inhibition, % at 100 µM; 98,000 compounds, 0.15% hits; AID 710;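 active = growth inhibition above about 50% at one test dose, limit read from the data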;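 note: growth measured after 20 h incubation at 37 °C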
* = called active by the depositor; . = not tested or not shown.

SMILES | CYP2C9 activ | CYP2C19 act | tolC growth inh | CYP2C19 inh | CYP2C9 inhib | E coli WT exp
O=C(CN1CCOCC1)Nc1ncccn1 | 1.1 | 0.9 | -11 | 9 | -8 | -4
O=C(CCc1nc(-c2ccccc2F)no1)NC1CCCCC1 | 0.7 | 0.9 | -3 | 10 | 28 | 7
CCSc1nnc(-c2cccc(S(=O)(=O)N(CC)CC)c2)n1Cc1ccccc1 | 0.2 | 0.1 | 28 | 90* | 76* | -6
COc1ccccc1CNC(=O)COC(=O)c1n[nH]c2ccccc12 | 2.3* | 0 | . | 97* | -134 | 9
COCCN(CCOC)Cc1cc(=O)oc2cc3c(cc12)CCC3 | 0.5 | 0.2 | -3 | 77* | 49 | 3
c1ccc2nc3c(nc2c1)c1ccccc1n3CCN1CCOCC1 | 0.8 | 0.7 | 44 | 29 | 21 | 5
CCC(CC)C(=O)NCCc1ccc(S(N)(=O)=O)cc1 | 0.5 | 1.1 | -18 | -14 | 49 | 0
COCCNC(=O)CC(c1ccccc1)c1ccccc1 | 0.6 | 0.5 | . | 52* | 36 | 7
CC(=O)Nn1c(COc2ccccc2C)nc2ccccc2c1=O | 0.2 | 0.2 | -25 | 76* | 77* | -1
N#Cc1c2c(c(=S)n(-c3ccccc3)c1N)CCCC2 | 0.4 | 0.8 | 1 | 22 | 57* | -11
CC(=O)Nc1ccc(NS(=O)(=O)C(F)(F)F)cc1 | 0.6 | 0.9 | 23 | 14 | 38 | 1
COc1ccc(CCn2c(=N)c(C(=O)N3CCN(C)CC3)cc3c(=O)n4ccccc4nc32)cc1 | 0.6 | 0.3 | 4 | 72* | 39 | 2
Cc1cccc(N(C)C(=O)COc2cc(=O)n(C)c3ccccc23)c1 | 1 | 0.7 | 4 | 26 | 3 | 4
Cc1ccc(-c2nnc(N3CCCCC3)c3ccccc23)cc1S(=O)(=O)NCC1CCCO1 (stereo unspecified) | 0.5 | 0.9 | . | 10 | 46 | -6
CCOc1ccc(OCC)c(NC(=O)C2CCCN(c3nc(C)cc(C)n3)C2)c1 (stereo unspecified) | 0.2 | 0.3 | 10 | 73* | 76* | -11
Cc1ccc(CNCc2cc3c(C(C)(C)C)nn(-c4ccccc4)c3[nH]c2=O)cc1 | 0.6 | 0.6 | . | 42 | 37 | 1
Cc1ccnc(NC(=O)CCC(=O)N(CC(=O)NC2CCCCC2)c2cccc(C)c2C)c1 | 0.4 | 0.6 | 16 | 42 | 56* | -8
C=CCc1c(C)c(C#N)c2nc3ccccc3n2c1N1CCN(C)CC1 | . | . | 7 | . | . | .
Cc1ccc(CNC(=O)c2ccc(CN3CCOCC3)cc2)cc1 | 1 | 1.1 | -11 | -15 | 1 | 2
CCN(CC)c1ccc(CN(C(=O)c2ccco2)C2CCS(=O)(=O)C2)cc1 (stereo unspecified) | 0.4 | 0.4 | 3 | 57* | 58* | -1
Cc1ccc(S(=O)(=O)N2CCN(C3CC(=O)N(CCc4ccccc4)C3=O)CC2)cc1C (stereo unspecified) | 1.5 | 0.5 | . | 50* | -46 | -5
Cc1cccc(NC(=S)NN2CCN(C)CC2)c1 | 1 | 1 | . | 2 | -3 | 2
COCCn1c(CN2CCN(c3cccc(Cl)c3)CC2)nc2c1c(=O)n(C)c(=O)n2C | 0.2 | 0.6 | 9 | 44 | 77* | 6
Cc1cccc(C)c1NC(=O)CSc1nc(COc2ccccc2)nc2ccccc12 | 0.1 | 0.3 | . | 66* | 90* | -6
COC(=O)C1=C(C)NC(=O)NC1c1cc(Cl)ccc1OC (stereo unspecified) | 0.8 | 1.1 | -17 | -5 | 16 | 0
SMILES | CYP2C9 activ | CYP2C19 act | tolC growth inh | CYP2C19 inh | CYP2C9 inhib | E coli WT exp
O=C(Nc1ccon1)c1cccc(S(=O)(=O)N2CCCCCC2)c1 | 0.4 | 0.1 | . | 93* | 65* | -3
Fc1ccccc1N1CCN(Cc2nc(-c3ccc(Cl)cc3Cl)no2)CC1 | 0.4 | 0.6 | 20 | 38 | 61* | -2
c1ccc2c(SCc3cn4cccnc4n3)ncnc2c1 | 1 | 0.5 | -2 | 54* | 2 | 6
c1ccc2oc(-c3nn4c(Cn5cnc6ccccc65)nnc4s3)cc2c1 | . | . | -10 | . | . | .
CC(C)CCNC(=O)C(c1ccco1)N(Cc1ccccc1)C(=O)c1snc(C(N)=O)c1N (stereo unspecified) | 0.8 | 0.5 | 9 | 49 | 24 | -9
Cc1occc1C(=O)Nc1cccc(C(=O)NCc2ccccc2)c1 | 0.1 | 0.3 | 15 | 68* | 93* | 3
C1CCc2c(nnc3c2-c2nonc2CC3)C1 | 0.9 | 0.9 | -18 | 6 | 12 | 1
CCn1cc(S(=O)(=O)CC(=O)Nc2ccc3c(c2)OCO3)c2ccccc21 | . | . | 1 | . | . | .
Cc1cc(N/C=C2\CCCCC2=O)no1 | 1.2 | 0.9 | -7 | 7 | -24 | 7
Cc1nnc(SCC(=O)Nc2ccc(N3CCOCC3)cc2)n1-c1ccccc1 | 0.7 | 0.9 | . | 9 | 30 | 6
O=C(CSc1nc2scc(-c3ccco3)c2c(=O)n1-c1ccccc1)NCC1CCCO1 (stereo unspecified) | 0.3 | 0.5 | 6 | 52* | 71* | -2
Cc1nc2ccc(S(=O)(=O)N(C)CC(=O)N3CCc4ccccc4C3)cc2s1 | 0.6 | 0.6 | 15 | 39 | 45 | 6
CC(C)(O)C#CC#CCN1CCOCC1 | 0.9 | 1.1 | . | -6 | 10 | -6
CCOc1ccccc1-n1c(CN2CCN(C(=O)c3ccco3)CC2)nc2ccccc2c1=O | 0.3 | 0.4 | -3 | 57* | 65* | 0
CCc1ccc(-c2nc(CSCC(=O)N3CCN(c4ncccn4)CC3)c(C)o2)cc1 | 0.3 | 0.7 | 16 | 29 | 75* | -4
CC(=O)N1CCc2cc(C(=O)CN3CCN(c4cccc(Cl)c4)CC3)ccc21 | 0.2 | 0.7 | 8 | 32 | 84* | 6
Cn1c(Cn2c(=O)sc3ccccc32)nnc1SCC(=O)NCc1ccccc1Cl | . | . | -11 | . | . | 2
COc1ccc(C2CC(O)(C(C)(C)O)NO2)cc1 (stereo unspecified) | 0.9 | 0.9 | -11 | 6 | 13 | 2
Cc1ccc(CNC(=O)C2C3C=CC(C3)C2C(=O)O)cc1 (stereo unspecified) | 0.9 | 0.5 | -13 | 53* | 13 | 5
CC(C)C(=O)NC(c1ccco1)c1ccc2cccnc2c1O (stereo unspecified) | 0.9 | 1 | 6 | -2 | 8 | 25
CCC(Oc1ccccc1)C(=O)N1CCN(C(=O)C(CC)Oc2ccccc2)CC1 (stereo unspecified) | 0.2 | 0.6 | . | 42 | 84* | 4
COc1cccc(-c2nc(-c3ccc(NC(=O)c4cccs4)cc3)no2)c1 | 0.8 | 0.9 | . | 13 | 18 | -26
CCOC(=O)c1c(C)nc(-c2ccccc2)nc1NC(C)=O | 0.7 | 0.7 | -8 | 26 | 31 | 2
COc1cc(C2C3C(=O)N(Cc4ccccc4)C(=O)C3ON2c2ccccc2)cc(OC)c1O (stereo unspecified) | 0.4 | 0.8 | 22 | 19 | 56* | 2
O=C(COC(=O)CCC(=O)c1cccs1)Nc1cc(S(=O)(=O)N2CCOCC2)ccc1Cl | 0.2 | 0.5 | . | 46 | 80* | -6
Cc1cc(NCC(C)C)n2ncnc2n1 | 1.2 | 1.1 | . | -14 | -18 | 6
